Measurements published in paper PMC4083419 (Nature Communications, 2014).
Read-outs that look alike come from different tables or passages of the source.

Experiments:
[1] = target: T1, PhENR (Pyrococcus horikoshii, UniProt O58586); experiment: Biocatalytic transformations with PhENR; assay type: biochemical; details: for acceptance as substrate: substrate scope
Outline: (§1)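 Substrate (10 mM) was reduced with NADH or NADPH (15 mM) and enzyme in 50 mM buffer. The initial aerobic screen used Tris-HCl at pH 7, 8 or 9. Optimised anaerobic runs used degassed buffer under an Ar flush: 50 mM phosphate for TtENR, 50 mM Tris-HCl for PhENR, both pH 7, with NADPH. Mixtures were shaken 24 h at 30 °C, 120 r.p.m., then EtOAc-extracted. Conversion was read by achiral GC, e.e. by chiral GC or HPLC. One substrate was given in DMF (1% final).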

[2] = target: T2, TtENR (Thermus thermophilus, UniProt P83818); experiment: Biocatalytic transformations with TtENR; assay type: biochemical; details: for acceptance as substrate: substrate scope, Table 1
T2 sequence (P83818 1-178): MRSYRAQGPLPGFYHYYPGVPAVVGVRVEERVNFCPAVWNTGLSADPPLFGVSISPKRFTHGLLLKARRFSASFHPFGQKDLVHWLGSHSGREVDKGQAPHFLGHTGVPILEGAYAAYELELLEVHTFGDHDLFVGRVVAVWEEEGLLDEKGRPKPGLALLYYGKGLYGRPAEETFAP
Outline: as §1

[3] = target: T1, PhENR; experiment: UV-visible difference titration of ligands with PhENR; assay type: binding
Outline: (§2)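 UV–visible difference titrations at 25 °C in tandem cuvettes. Putative ligand (enones, enals, a quinone or a hydroxybenzaldehyde) was added both to enzyme solution in the sample cell and to 50 mM Tris-HCl pH 7.5 buffer in the reference cell. Spectral changes were followed as a function of ligand concentration.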

[4] = target: T2, TtENR; experiment: UV-visible difference titration of ligands with TtENR; assay type: binding
Outline: as §2

[5] = target: yeast OYE; details: read-out: dissociation constant (Kd); cited from earlier work
[6] = tested on: yeast OYE; details: cited from earlier work; for rate of reduction of the flavin cofactor: biphasic kinetics
[7] = target: T2, TtENR; experiment: Stopped-flow reductive half reaction of TtENR; assay type: biochemical; details: monophasic, 37 °C, 100 mM Tris-HCl pH 7.4
Outline: (§3)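 Anoxic stopped-flow at 37 °C in a glove box, single-mixing mode. Enzyme was mixed with NADPH or NADH at 0.4–10.0 mM in 100 mM Tris-HCl pH 7.4, with nitrogen-flushed buffers. Flavin reduction was monitored as A458 change with a diode-array detector.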

[8] = target: T1, PhENR; experiment: Stopped-flow reductive half reaction of PhENR; assay type: biochemical; details: monophasic, 37 °C, 100 mM Tris-HCl pH 7.4
Outline: as §3

[9] = target: T2, TtENR; experiment: Steady-state turnover; assay type: biochemical; details: NADPH and dioxygen as substrates, 50 mM potassium phosphate pH 7.0, 75 °C
[10] = target: T2, TtENR; experiment: Stopped-flow reoxidation of reduced TtENR; assay type: biochemical; details: air-saturated buffer
Outline: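 Enzyme in 50 mM potassium phosphate pH 7.0 was reduced anoxically with sodium dithionite, and excess dithionite was removed on a desalting column inside a glove box. Reduced enzyme was mixed in single-mixing stopped-flow at 37 °C with substrate at various concentrations or with air-saturated buffer. FMN reoxidation was followed at A458 by diode array. Curves were fitted with a two-exponential function.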

T1 sequence (O58586 whole entry): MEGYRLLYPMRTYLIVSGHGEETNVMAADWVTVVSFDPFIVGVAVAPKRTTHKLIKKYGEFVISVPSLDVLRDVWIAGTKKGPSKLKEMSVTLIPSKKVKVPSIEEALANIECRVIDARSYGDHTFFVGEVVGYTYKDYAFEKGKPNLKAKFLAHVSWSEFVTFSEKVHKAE

Compound | acceptance as substrate ([1]; Table 1) | acceptance as substrate [2] | Kd [3] | Kd [4] | other results
CC1CC(=O)N(c2ccccc2)C1=O (racemic) [Compound 5b, rac-N-phenyl-2-methylsuccinimide] | good substrates | good substrates |  |  | stereopreference compared with typical OYEs [1]: inverted stereopreference; stereopreference compared with typical OYEs [2]: inverted stereopreference
O=C1C=CC(=O)C=C1 [1,4-benzoquinone] |  |  | 1800 µM | 580 µM | 
O=C1C=CCCC1 [Compound 1a, 2-Cyclohexen-1-one] | accepted but at lower conversion rates | accepted but at lower conversion rates | 76000 µM | 40000 µM | Kd [5]: 32 µM; oxidative rate kox [6]: 102 s⁻¹
NC(=O)C1=CN([C@@H]2O[C@H](COP(=O)(O)OP(=O)(O)OC[C@H]3O[C@@H](n4cnc5c(N)ncnc54)[C@H](O)[C@@H]3O)[C@@H](O)[C@H]2O)C=CC1 [NADH] |  |  |  |  | reductive rate (kred) [7]: 0.25 s⁻¹
NC(=O)C1=CN([C@@H]2O[C@H](COP(=O)(O)OP(=O)(O)OC[C@H]3O[C@@H](n4cnc5c(N)ncnc54)[C@H](OP(=O)(O)O)[C@@H]3O)[C@@H](O)[C@H]2O)C=CC1 [NADPH] |  |  |  |  | reductive rate (kred) [8]: 0.06 s⁻¹; reductive rate (kred) [7]: 0.15 s⁻¹; turnover rate kcat [9]: 0.36 s⁻¹; Km ([9]; read-out: KM(NADPH)): 50 µM; rate of reduction of the flavin cofactor ([6]; first printed rate): 1.18 s⁻¹; rate of reduction of the flavin cofactor ([6]; second printed rate): 0.3 s⁻¹
O=O [dioxygen] |  |  |  |  | kox, reoxidation of the cofactor [10]: 57 s⁻¹

Now from value to molecule, other results behind:

acceptance as substrate ([1]; Table 1) | acceptance as substrate [2] | Kd [3] | Kd [4] | Compound | other results
good substrates | good substrates |  |  | CC(C)=CCCC(C)=CC=O (mixture of isomers) [Compound 4a, citral] | 
good substrates | good substrates |  |  | CC1=CC(=O)CC(C)(C)C1=O [Compound 2a, 2,6,6-trimethylcyclohex-2-ene-1,4-dione] | stereopreference compared with typical OYEs [1]: inverted stereopreference; stereopreference compared with typical OYEs [2]: inverted stereopreference
good substrates | good substrates |  |  | CC/C=C(\C)C=O [Compound 3a, (E)-2-methylpent-2-enal] | conversion ([1]; Table 1): full conversion
 |  | 36 µM | 25 µM | O=Cc1ccc(O)cc1 [pHB, p-hydroxybenzaldehyde] | 
